Data taken from ChEMBL document CHEMBL4270516, “Screening serine/threonine and tyrosine kinase inhibitors for histidine kinase inhibition” (Bioorg Med Chem, 2018).
Active and inactive are the calls of the source. The calls are words filed in the database; no cut-off is given here.

Key:
[1] = Inhibition of Thermotoga maritima HK853 autophosphorylation using compound at non-aggregating concentration after 30 mins in presence of [gamma-33P]-ATP by phosphorescence-based assay
Procedure, shortened: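 Coupled competition-aggregation assay with HK853 (T. maritima) and VicK (S. pneumoniae); enzymatic autophosphorylation followed with [γ-33P]ATP.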

Thermotoga maritima [2] = assay: Inhibition of ADP-BODIPY binding to Thermotoga maritima HK853 at 100 uM by fluorescence polarization assay
[3] = system: Sensor histidine kinase VicK/WalK (Streptococcus pneumoniae); assay: Induction of Streptococcus pneumoniae VicK aggregation up to 500 uM in presence of glutaraldehyde by PAGE analysis
Thermotoga maritima [4] = assay: Induction of Thermotoga maritima HK853 aggregation up to 500 uM in presence of glutaraldehyde by PAGE analysis
[5] = Inhibition of ADP-BODIPY binding to Thermotoga maritima HK853 in presence of Triton X-100 by fluorescence polarization assay
[6] = Inhibition of ADP-BODIPY binding to Thermotoga maritima HK853 by fluorescence polarization assay
[7] = Inhibition of ADP-BODIPY binding to Thermotoga maritima HK853 after day 1 by fluorescence polarization assay
[8] = Inhibition of ADP-BODIPY binding to Thermotoga maritima HK853 after day 2 by fluorescence polarization assay
Pseudomonas aeruginosa [9] = assay: Antibiofilm activity against methicillin-sensitive Pseudomonas aeruginosa PAO1 at 112.5 to 500 uM after 18 hrs by crystal violet staining-based assay; assay type: functional, organism-based
Procedure, shortened: (§1)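 Biofilm formation by S. aureus and P. aeruginosa quantified by crystal violet staining, compared against DMSO-treated bacteria.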

Staphylococcus aureus [10] = assay: Antibiofilm activity against methicillin-sensitive Staphylococcus aureus MSSA 447 at 112.5 to 500 uM after 18 hrs by crystal violet staining-based assay; assay type: functional, organism-based; procedure, shortened: as §1
Pseudomonas aeruginosa [11] = assay: Bactericidal activity against methicillin-sensitive Pseudomonas aeruginosa PAO1 at 400 uM after 18 hrs by resazurin-dye based fluorescence assay; assay type: functional, organism-based
Procedure, shortened: (§2)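 Viability of methicillin-sensitive S. aureus and P. aeruginosa after treatment, judged by optical density and resazurin indicator dye relative to a DMSO control.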

Staphylococcus aureus [12] = assay: Bactericidal activity against methicillin-sensitive Staphylococcus aureus MSSA 447 at 400 uM after 18 hrs by resazurin-dye based fluorescence assay; assay type: functional, organism-based; procedure, shortened: as §2

| SMILES | IC50 [1] [µM] | inhibition (Thermotoga maritima [2]) [%] | Activity [3] | Activity (Thermotoga maritima [4]) | IC50 [5] [µM] | IC50 [6] [µM] | other results |
| --- | --- | --- | --- | --- | --- | --- | --- |
| Nc1ncnc2c1ncn2[C@@H]1O[C@H](COP(=O)(O)OP(=O)(O)NP(=O)(O)O)[C@@H](O)[C@H]1O | 48.2 |  |  |  |  |  |  |
| Cn1cc(C2=C(c3cccc(NCC(O)CO)c3)C(=O)NC2=O)c2cc(Cl)ccc21 (stereo unspecified) |  | 79.2 | Active | Active | 24.4 | 21.9 |  |
| Nc1ncnc2c1ncn2[C@@H]1O[C@H](COP(=O)(O)OP(=O)(O)O)[C@@H](O)[C@H]1O [ADENOSINE DIPHOSPHATE] | 13.7 |  |  |  |  |  |  |
| CONC1=NC(=O)/C(=C/c2ccc3ncccc3c2)S1 | 124 | 90.1 |  |  | 27.1 | 21.6 |  |
| O=C1N=C(N[C@H](CO)c2ccccc2)S/C1=C\c1ccc2ncccc2c1 | 282 | 65.5 | Active | Active | 12 | 12 |  |
| Fc1ccc(-c2c(-c3ccncc3)[nH]c3nccnc23)cc1 | 101 | 79.9 |  |  | 22.5 | 23.7 | IC50 [7]: 2.7 µM; IC50 [8]: 6.26 µM; Activity (Pseudomonas aeruginosa [9]): inactive; Activity (Staphylococcus aureus [10]): inactive; Activity (Pseudomonas aeruginosa [11]): inactive; Activity (Staphylococcus aureus [12]): inactive |
| Fc1ccc(-c2c(-c3ccncc3)[nH]c3cccnc23)cc1 |  | 6.5 |  |  |  |  |  |
| COc1cc[nH]c1/C=C1\C(=O)Nc2ccc([N+](=O)[O-])c(C3CC[C@@H](O)C3)c21 (stereo partly specified) |  | 66.3 | Active | Active | 13 | 12 |  |
| Fc1ccc(-c2c(-c3ccncc3)n(CCN3CCOCC3)c3cccnc23)cc1 |  | 4.8 |  |  |  |  |  |
| O=C1C(c2c[nH]c3ccccc23)=C(c2c[nH]c3ccccc23)C(=O)N1O |  | 81.2 | Active | Active | > 300 | 96 |  |
| OCCn1c(-c2ccncc2)c(-c2ccc(F)cc2)c2ncccc21 |  | 5.8 |  |  |  |  |  |
| CNc1ncc2cc(Oc3ccc(F)cc3F)c(=O)n(C)c2n1 | 106 | 74.7 | Active | Active | 15.2 | 19.1 |  |
| O=[N+]([O-])c1ccc2c(c1)C(c1ccccc1Cl)=Nc1c[nH]nc1N2 |  | 98.1 | Active | Active | 160 | 26.2 |  |
| Cc1cc(C)c2c(n1)sc1c(N)ncnc12 | 99 | 73.7 |  |  | 42.2 | 38.3 |  |
| Cn1c(-c2ccncc2)c(-c2ccc(F)cc2)c2ncccc21 |  | 15 |  |  |  |  |  |
